Results from ChEMBL document CHEMBL2384909, “Development of Novel Alkene Oxindole Derivatives As Orally Efficacious AMP-Activated Protein Kinase Activators” (ACS Med Chem Lett, 2013).

Assays:
[1] = target: AMPK alpha2/beta1/gamma1 (Homo sapiens) (UniProt P54646+P54619+Q9Y478); experiment: Activation of recombinant AMPK alpha2beta1gamma1 (unknown origin) at 20 ug/mL after 2 hrs by scintillation proximity assay relative to AMP; format: protein-complex assay
AMPK alpha2/beta1/gamma1 = AMPK alpha2/beta1/gamma1 (Homo sapiens, UniProt P54619+P54646+Q9Y478); experiment: Activation of recombinant AMPK alpha2beta1gamma1 (unknown origin) after 2 hrs by scintillation proximity assay; format: protein-complex assay
How it was run: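 Activation of bacterially expressed AMPK α2β1γ1 was measured by scintillation proximity assay. Efficacy is expressed relative to AMP.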

[2] = target: T1, 5'-AMP-activated protein kinase catalytic subunit alpha-1 (Homo sapiens, UniProt Q13131); experiment: Activation of recombinant AMPK alpha1 (1 to 394) (unknown origin) at 20 ug/mL after 2 hrs by scintillation proximity assay relative to PT1
Target sequence in this assay (Q13131 whole entry, looked up): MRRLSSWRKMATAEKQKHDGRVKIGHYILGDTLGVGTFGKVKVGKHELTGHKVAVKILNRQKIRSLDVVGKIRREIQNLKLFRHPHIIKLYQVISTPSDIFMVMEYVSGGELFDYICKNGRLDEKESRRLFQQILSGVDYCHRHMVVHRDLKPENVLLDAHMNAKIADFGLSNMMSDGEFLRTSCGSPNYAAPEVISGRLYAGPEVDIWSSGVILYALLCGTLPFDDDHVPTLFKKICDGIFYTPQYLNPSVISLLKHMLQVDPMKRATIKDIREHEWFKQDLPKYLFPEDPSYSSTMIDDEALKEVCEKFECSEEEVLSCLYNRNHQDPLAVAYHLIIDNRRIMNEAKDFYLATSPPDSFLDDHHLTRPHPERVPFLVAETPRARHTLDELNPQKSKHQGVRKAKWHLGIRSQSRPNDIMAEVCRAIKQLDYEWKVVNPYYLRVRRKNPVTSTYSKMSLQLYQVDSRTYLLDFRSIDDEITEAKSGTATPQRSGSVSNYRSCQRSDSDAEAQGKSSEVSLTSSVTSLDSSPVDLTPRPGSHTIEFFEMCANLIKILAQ

[3] = target: 5'-AMP-activated protein kinase catalytic subunit alpha-2 (Homo sapiens, UniProt P54646); experiment: Activation of human AMPK alpha2 (1 to 398) expressed in African green monkey COS7 cells; format: cell-based, COS-7
[4] = target: T1, 5'-AMP-activated protein kinase catalytic subunit alpha-1; experiment: Activation of recombinant AMPK alpha1 (1 to 394) (unknown origin) after 2 hrs by scintillation proximity assay
Target sequence in this assay (Q13131 whole entry): as the sequence (Q13131 whole entry, looked up) above

[5] = target: T1, 5'-AMP-activated protein kinase catalytic subunit alpha-1; experiment: Activation of human AMPK alpha1 (1 to 394) expressed in African green monkey COS7 cells; format: cell-based, COS-7
Target sequence in this assay (Q13131 whole entry): as the sequence (Q13131 whole entry, looked up) above

[6] = Activation of AMPK in rat primary hepatocytes assessed as inhibition of fatty acid biosynthesis by 14C-acetate incorporation assay; format: cell-based; settings: Hepatocyte
[7] = Activation of partially purified rat liver AMPK assessed as 33P-phosphorylation of SAMS peptide
L6 [8] = experiment: Induction of AMPK-mediated ACC phosphorylation in rat L6 cells by Western blotting analysis; format: cell-based
L6 [9] = experiment: Induction of AMPK phosphorylation in rat L6 cells by Western blotting analysis; format: cell-based
Mus musculus = experiment: Antidiabetic activity in diet-induced obese C57BL/6J mouse assessed as reduction in plasma triglyceride at 150 mg/kg, po qd for 4 weeks (reference value: 0.62 +/- 0.02 mM); format: functional

Sequence of AMPK alpha2/beta1/gamma1 (Homo sapiens) (P54619 whole entry partner): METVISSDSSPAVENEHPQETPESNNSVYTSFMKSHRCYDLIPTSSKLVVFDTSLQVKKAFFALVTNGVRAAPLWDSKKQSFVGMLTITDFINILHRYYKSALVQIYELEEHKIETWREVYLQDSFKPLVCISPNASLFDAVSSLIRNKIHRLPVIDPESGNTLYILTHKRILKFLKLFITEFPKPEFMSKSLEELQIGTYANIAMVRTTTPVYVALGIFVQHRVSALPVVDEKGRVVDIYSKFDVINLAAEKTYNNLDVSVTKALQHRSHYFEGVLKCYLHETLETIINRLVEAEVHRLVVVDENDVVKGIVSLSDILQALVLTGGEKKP
Sequence of AMPK alpha2/beta1/gamma1 (Homo sapiens) (P54646 whole entry): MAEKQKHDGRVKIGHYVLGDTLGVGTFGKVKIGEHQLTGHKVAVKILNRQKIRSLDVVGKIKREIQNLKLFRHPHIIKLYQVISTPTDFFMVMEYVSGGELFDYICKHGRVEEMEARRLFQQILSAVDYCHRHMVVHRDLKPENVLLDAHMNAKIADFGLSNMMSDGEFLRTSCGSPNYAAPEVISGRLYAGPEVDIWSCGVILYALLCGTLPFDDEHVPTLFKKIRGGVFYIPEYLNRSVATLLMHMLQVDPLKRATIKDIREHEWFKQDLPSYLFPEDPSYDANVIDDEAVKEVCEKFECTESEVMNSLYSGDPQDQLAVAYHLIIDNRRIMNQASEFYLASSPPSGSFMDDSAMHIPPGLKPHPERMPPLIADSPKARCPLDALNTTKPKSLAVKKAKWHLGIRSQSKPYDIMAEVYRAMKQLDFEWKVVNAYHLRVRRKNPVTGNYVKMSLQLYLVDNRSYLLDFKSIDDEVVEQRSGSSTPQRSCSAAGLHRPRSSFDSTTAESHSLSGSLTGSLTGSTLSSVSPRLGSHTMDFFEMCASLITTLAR
Sequence of AMPK alpha2/beta1/gamma1 (Homo sapiens) (Q9Y478 2-270 partner limits assumed): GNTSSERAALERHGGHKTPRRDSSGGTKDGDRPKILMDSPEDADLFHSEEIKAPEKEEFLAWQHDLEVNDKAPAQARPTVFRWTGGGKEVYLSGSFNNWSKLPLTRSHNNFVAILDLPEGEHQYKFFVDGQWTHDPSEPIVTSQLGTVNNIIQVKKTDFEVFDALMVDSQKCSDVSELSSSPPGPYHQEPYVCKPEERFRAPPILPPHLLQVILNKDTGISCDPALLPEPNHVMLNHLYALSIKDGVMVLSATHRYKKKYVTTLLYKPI
Sequence of AMPK alpha2/beta1/gamma1 (P54646 whole entry): as the sequence (P54646 whole entry) above
Sequence of AMPK alpha2/beta1/gamma1 (P54619 whole entry): as the sequence (P54619 whole entry partner) above
Sequence of AMPK alpha2/beta1/gamma1 (Q9Y478 whole entry): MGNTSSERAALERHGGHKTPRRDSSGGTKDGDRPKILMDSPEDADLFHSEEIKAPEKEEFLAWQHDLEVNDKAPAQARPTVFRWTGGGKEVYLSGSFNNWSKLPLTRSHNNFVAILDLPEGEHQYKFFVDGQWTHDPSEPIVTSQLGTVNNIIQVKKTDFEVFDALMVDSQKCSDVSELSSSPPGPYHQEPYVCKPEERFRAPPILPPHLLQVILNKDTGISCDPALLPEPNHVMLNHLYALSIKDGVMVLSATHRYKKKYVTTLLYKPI
Sequence of 5'-AMP-activated protein kinase catalytic subunit alpha-2 (P54646 whole entry): as the sequence (P54646 whole entry) above

For `CC(C)/C(=C1\C(=O)N(Cc2cccc(C(=O)O)c2)c2ccccc21)c1ccccc1`, the Efficacy [1] was under 50% and the EC50 (AMPK alpha2/beta1/gamma1) was over 10 µM.

With `O=C(O)c1cccc(CN2C(=O)/C(=C(\c3ccccc3)c3ccccc3Cl)c3ccccc32)c1` the Efficacy [1] was 101% and the EC50 (AMPK alpha2/beta1/gamma1) was 1.8 µM.

With `Cc1cc(-c2ccc(/C=C3\S/C(=N\c4ccc(F)cc4)NC3=O)o2)c([N+](=O)[O-])cc1C` the Activity [2] was under 50%.

In the case of `O=C(O)c1ccc(CN2C(=O)/C(=C(\c3ccccc3)c3ccc(Cl)cc3)c3ccccc32)nc1`, the Efficacy [1] is reported as 75% and the EC50 (AMPK alpha2/beta1/gamma1) is reported as 9.2 µM.

Molecule `CC(C)/C(=C1\C(=O)N(Cc2cccc(C(=O)O)c2)c2ccccc21)c1ccc(Cl)cc1` has an Efficacy [1] of 227% and an EC50 (AMPK alpha2/beta1/gamma1) of 9.9 µM.

For `Cc1cc(-c2ccc(/C=C3\SC(=S)N(c4cccc(C(=O)O)c4)C3=O)o2)c([N+](=O)[O-])cc1C`, the Activity [2] was under 50%.

`O=C1N/C(=N/c2ccc(Cl)c(C(=O)O)c2)S/C1=C\c1ccc(-c2ccccc2Cl)o1` gave an Activity [2] of under 50%.

`Cc1cc(-c2ccc(/C=C3\S/C(=N\c4ccc(Cl)c(C(=O)O)c4)NC3=O)o2)c([N+](=O)[O-])cc1C` gave an EC50 [3] of 12 µM, an Efficacy [1] of 40% and an EC50 (AMPK alpha2/beta1/gamma1) of 0.3 µM. The EC50 [4] was 9.6 µM and the EC50 [5] was 9 µM.

Molecule `Cc1cc(-c2ccc(/C=C3\S/C(=N\c4cccc(C(=O)O)c4)NC3=O)o2)c([N+](=O)[O-])cc1C` has an Activity [2] of 106%.

With `O=C(O)c1cccc(CN2C(=O)/C(=C(\c3ccccc3)c3ccccc3OC(F)(F)F)c3ccccc32)c1` the Efficacy [1] was 99% and the EC50 (AMPK alpha2/beta1/gamma1) was 7.4 µM.

`Cc1cc(-c2ccc(/C=C3\S/C(=N\c4ccccc4C(=O)O)NC3=O)o2)c([N+](=O)[O-])cc1C` showed an Activity [2] of 55%.

In the case of `N#Cc1c(O)c2c(-c3ccc(-c4ccccc4O)cc3)csc2[nH]c1=O`, the IC50 [6] is reported as 3.2 µM and the EC50 [7] is reported as 800 nM.

With `CC(C)c1ccc(/C(=C2/C(=O)N(Cc3cccc(C(=O)O)c3)c3ccccc32)c2ccccc2)cc1` the Efficacy [1] was 97% and the EC50 (AMPK alpha2/beta1/gamma1) was 4 µM.

For `O=C(O)c1cccc(CN2C(=O)/C(=C/c3ccc(-c4ccc(F)c(Cl)c4)o3)c3ccccc32)c1`, the Activity (L6 [8]) was “Dose-dependent effect”, the Activity (L6 [9]) was “Dose-dependent effect” and the Efficacy [1] was 122%. For the same molecule, the EC50 (AMPK alpha2/beta1/gamma1) was 4.8 µM.

With `O=C1N/C(=N/c2ccc(Cl)c(C(=O)O)c2)S/C1=C\c1ccc(-c2ccccc2[N+](=O)[O-])o1` the Activity [2] was under 50%.

`CN(C)C(=N)NC(=N)N` [METFORMIN] gave an Activity (Mus musculus) of 0.5 mM.

For `O=C(O)c1cccc(CN2C(=O)/C(=C/c3ccc(-c4cccc([N+](=O)[O-])c4)o3)c3ccccc32)c1`, the Activity (L6 [8]) was “Dose-dependent effect”, the Activity (L6 [9]) was “Dose-dependent effect” and the Efficacy [1] was 152%. For the same molecule, the EC50 (AMPK alpha2/beta1/gamma1) was 3.2 µM, the EC50 [4] was 2.1 µM and the Activity [2] was 341%.

Molecule `O=C1/C(=C(\c2ccccc2)c2ccc(Cl)cc2)c2ccccc2N1Cc1ccccc1` has an Efficacy [1] of 70% and an EC50 (AMPK alpha2/beta1/gamma1) of 1 µM.

For `O=C1N/C(=N/c2ccc(Cl)c(C(=O)O)c2)S/C1=C\c1ccc(-c2cccc([N+](=O)[O-])c2)o1`, the Activity [2] was 176%.

For `O=C(O)c1cccc(CN2C(=O)/C(=C(/c3ccc(Cl)cc3)C3CCCCC3)c3ccccc32)c1`, the Efficacy [1] was 103% and the EC50 (AMPK alpha2/beta1/gamma1) was 4.6 µM.

`O=C(O)c1cccc(CN2C(=O)/C(=C(\c3ccccc3)c3cccnc3)c3ccccc32)c1` gave an Efficacy [1] of 96% and an EC50 (AMPK alpha2/beta1/gamma1) of 3.2 µM.

In the case of `COC(=O)c1cc(/N=C2/NC(=O)/C(=C/c3ccc(-c4cc(C)c(C)cc4[N+](=O)[O-])o3)S2)ccc1Cl`, the Activity [2] is reported as under 50%.

`O=C(O)c1cccc(CN2C(=O)/C(=C(\c3ccccc3)c3ccc(F)c(Cl)c3)c3ccccc32)c1` gave an Efficacy [1] of 105% and an EC50 (AMPK alpha2/beta1/gamma1) of 5.9 µM.

In the case of `CC(C)NC(=O)c1cccc(CN2C(=O)/C(=C(\c3ccccc3)c3ccc(Cl)cc3)c3ccccc32)c1`, the Efficacy [1] is reported as 151% and the EC50 (AMPK alpha2/beta1/gamma1) is reported as 4.5 µM.
